Test system in one data set: not listed separately
The experiment in a line: Cytotoxicity against human CEM cells by coulter counter analysis. Format: cell-based. The following applies: CEM (CCRF-CEM) cells. The method, boiled down:
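Mock-infected CEM cultures with compound, cell number counted by Coulter counter as percent of untreated control. CC₅₀ (50% reduction in proliferation) was read from plots against concentration. Values are means of two experiments in triplicate.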
Broadly, the CC50 is the concentration giving 50% cytotoxicity. `Cc1cc(C)cc(S(=O)(=O)c2c(C(=O)NCCn3cccc3)[nH]c3ccc(Cl)cc23)c1` displayed a CC50 of 54000 nM.
For `Cc1cc(C)cc(S(=O)(=O)c2c(C(=O)NCN3CCCCC3)[nH]c3ccc(Cl)cc23)c1`, the CC50 came out at 9900 nM.

Another data set concerns the target Human immunodeficiency virus type 1 reverse transcriptase (Human immunodeficiency virus 1, UniProt Q72547, Y181I). The data set can be described thus: Inhibition of HIV1 reverse transcriptase Y181I mutant expressed in Escherichia coli assessed as incorporation of [3H]dTTP into poly(rA)/oligo(dT) by scintillation counting.
Conditions: not given
The procedure, abridged: (§1)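 The RT was recombinant p66(His)/p51 heterodimer, mutant form, expressed in E. coli. TCA-precipitable radioactivity on GF/C filters was read by scintillation. IC50 is the concentration giving 50% inhibition.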
For orientation: IC50 means the concentration needed to halve the response being measured. For the compound `Cc1cc(C)cc(S(=O)(=O)c2c(C(=O)NCCn3cccc3)[nH]c3ccc(Cl)cc23)c1`, the concentration for half-maximal inhibition (IC50) is > 40000 nM.
The same measure, in the same setting: the figure for `Cc1cc(C)cc(S(=O)(=O)c2c(C(=O)NCN3CCCCC3)[nH]c3ccc(Cl)cc23)c1` is 581 nM.

For the next data set, the system named is Human immunodeficiency virus 1. The data set can be described thus: Antiviral activity against HIV1 harboring reverse transcriptase Y188L mutant infected in human MT-4 cells assessed as inhibition of virus-induced cytopathicity after 4 days by MTT assay. In kind it is functional, organism-based. Conditions: Human immunodeficiency virus 1, MT4, 96 h. The procedure, abridged: (§2)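 MT-4 cells at 1 × 10⁵ cells/mL were infected with RT-mutant HIV-1 at a multiplicity of infection of 0.02. They were plated at once with serial compound dilutions (DMSO stocks of 50 mM or higher). […] Virus stocks had been titrated in MT-4 cells as CCID50.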
On the technique in general: Protection from cytopathic effect is a common read-out in antiviral testing.
As usually defined, the EC50 is the concentration at which the effect is half-maximal. With `Cc1cc(C)cc(S(=O)(=O)c2c(C(=O)NCCn3cccc3)[nH]c3ccc(Cl)cc23)c1`, the EC50 is > 1000 nM.

In a further data set the test system is Human immunodeficiency virus 1. The data set can be described thus: Antiviral activity against HIV1 group O BCF06 infected in PHA-stimulated human PBMC assessed as inhibition p24 production after 10 to 12 days by ELISA. Conditions: Human immunodeficiency virus 1, group O BCF06. In kind it is functional, organism-based. The procedure, abridged:
(§3)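 PHA-stimulated (2 μg/mL, 3 days, 37 °C) donor PBMC blasts, washed in PBS, seeded 0.5 × 10⁶ cells/well in RPMI 1640 with 10% fetal calf serum and IL-2 (25 units/mL) containing varying compound concentrations; virus added at 250 pg p24/mL final. Supernatant collected days 10-12 and assayed for HIV-1 core antigen.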
Background: In an ELISA, binding on a coated surface is turned into a signal by an enzyme label.
Consider `Cc1cc(C)cc(S(=O)(=O)c2c(C(=O)NCCn3cccc3)[nH]c3ccc(Cl)cc23)c1`, for which the concentration for a half-maximal effect (EC50) amounted to 3.2 nM.

For another data set, the system named is Human immunodeficiency virus 1. The data set can be described thus: Antiviral activity against HIV1 clade B BaL infected in PHA-stimulated human PBMC assessed as inhibition of p24 production after 10 to 12 days by ELISA. Format: functional, organism-based. Conditions: Human immunodeficiency virus 1, clade B BaL. The procedure, abridged: as §3
With `Cc1cc(C)cc(S(=O)(=O)c2c(C(=O)NCCn3cccc3)[nH]c3ccc(Cl)cc23)c1`, the EC50 was determined as 2.3 nM.

A further data set concerns the target Human immunodeficiency virus type 1 reverse transcriptase (Human immunodeficiency virus 1, UniProt Q72547, L100I). The data set can be described thus: Inhibition of HIV1 reverse transcriptase L100I mutant expressed in Escherichia coli assessed as incorporation of [3H]dTTP into poly(rA)/oligo(dT) by scintillation counting.
Conditions: not given
The method, boiled down:
as §1
Consider `Cc1cc(C)cc(S(=O)(=O)c2c(C(=O)NCCn3cccc3)[nH]c3ccc(Cl)cc23)c1`, for which the IC50 is 34 nM.
The same measure, in the same setting: the figure for `Cc1cc(C)cc(S(=O)(=O)c2c(C(=O)NCN3CCCCC3)[nH]c3ccc(Cl)cc23)c1` is 37 nM.

The next data set deals with Human immunodeficiency virus type 1 reverse transcriptase (Human immunodeficiency virus 1), Q72547 [K103N]. The data set can be described thus: Ratio of compound IC50 to efavirenz IC50 for HIV1 reverse transcriptase K103N mutant.
Conditions: not given
With `Cc1cc(C)cc(S(=O)(=O)c2c(C(=O)NCN3CCCCC3)[nH]c3ccc(Cl)cc23)c1`, the Ratio IC50 is > 160.

For another data set, the target named is Human immunodeficiency virus type 1 reverse transcriptase (Human immunodeficiency virus 1, UniProt Q72547, K103N). The data set can be described thus: Inhibition of HIV1 reverse transcriptase K103N mutant expressed in Escherichia coli assessed as incorporation of [3H]dTTP into poly(rA)/oligo(dT) by scintillation counting.
Conditions: not given
The procedure, abridged:
as §1
`Cc1cc(C)cc(S(=O)(=O)c2c(C(=O)NCCn3cccc3)[nH]c3ccc(Cl)cc23)c1`: the IC50 amounted to 85 nM.
Same read-out and setting: the figure for `Cc1cc(C)cc(S(=O)(=O)c2c(C(=O)NCN3CCCCC3)[nH]c3ccc(Cl)cc23)c1` is 120 nM.

The subject of another data set is Human immunodeficiency virus 1. The data set can be described thus: Antiviral activity against wild type HIV1 3B infected in human CEM cells assessed as inhibition of virus-induced cytopathicity after 4 days by microscopic analysis. The following applies: Human immunodeficiency virus 1, 3B, CCRF-CEM, 96 h. Format: functional, organism-based. The procedure, abridged:
(§4)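 CEM cells (~3 × 10⁵ cells/mL) infected with ~100 CCID₅₀ virus per mL, seeded into wells with compound dilutions. Syncytia (giant cell) formation scored microscopically after 4 days at 37 °C. EC₅₀ is the concentration protecting cells by 50%. Values are means of two experiments in triplicate.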
As to `Cc1cc(C)cc(S(=O)(=O)c2c(C(=O)NCCn3cccc3)[nH]c3ccc(Cl)cc23)c1`, the EC50 came out at 6.5 nM.
Same read-out and setting: the figure for `Cc1cc(C)cc(S(=O)(=O)c2c(C(=O)NCN3CCCCC3)[nH]c3ccc(Cl)cc23)c1` is 1.3 nM.

The test system of another data set is Human immunodeficiency virus 1. The experiment in a line: Antiviral activity against wild type HIV1 3B infected in human MT-4 cells assessed as inhibition of virus-induced cytopathicity after 4 days by MTT assay. Format: functional, organism-based. The following applies: Human immunodeficiency virus 1, 3B, MT4, 96 h. The method, boiled down:
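MT-4 cells at 1 × 10⁵ cells/mL, infected at MOI 0.02 (virus titrated as CCID₅₀ in MT-4), dispensed immediately onto serial compound concentrations (DMSO stocks ≥50 mM). Viable cells counted by MTT after 4 days at 37 °C. EC₅₀ is the concentration giving 50% protection of cell viability. Values are means of at least three experiments.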
`Cc1cc(C)cc(S(=O)(=O)c2c(C(=O)NCCn3cccc3)[nH]c3ccc(Cl)cc23)c1`: the EC50 was found to be 15 nM.

A further data set concerns Human immunodeficiency virus 1. The experiment in a line: Antiviral activity against HIV1 harboring reverse transcriptase L100I mutant infected in human MT-4 cells assessed as inhibition of virus-induced cytopathicity after 4 days by MTT assay. The following applies: Human immunodeficiency virus 1, MT4, 96 h. Format: functional, organism-based. The method, boiled down:
as §2
Turning to `Cc1cc(C)cc(S(=O)(=O)c2c(C(=O)NCCn3cccc3)[nH]c3ccc(Cl)cc23)c1`, the EC50 was 11 nM.

Test system in another data set: not listed separately
The experiment in a line: Selectivity index, CC50 for human CEM cells to IC50 for HIV1 3B.
Conditions: not given
In kind it is functional, CCRF-CEM. The procedure, abridged:
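Ratio of CC₅₀ (Coulter count, mock-infected CEM) to EC₅₀ (CEM, HIV-1 IIIB, microscopic syncytia scoring at day 4).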
Turning to `Cc1cc(C)cc(S(=O)(=O)c2c(C(=O)NCCn3cccc3)[nH]c3ccc(Cl)cc23)c1`, the “Selectivity Index” value was found to be 8308.
The same measure, in the same setting: the figure for `Cc1cc(C)cc(S(=O)(=O)c2c(C(=O)NCN3CCCCC3)[nH]c3ccc(Cl)cc23)c1` is 7615.

Another data set deals with Human immunodeficiency virus 1. The experiment in a line: Antiviral activity against HIV1 clade A UG273 infected in PHA-stimulated human PBMC assessed as inhibition of p24 production after 10 to 12 days by ELISA. Conditions: Human immunodeficiency virus 1, clade A UG273. In kind it is functional, organism-based. The procedure, abridged:
as §3
On to `Cc1cc(C)cc(S(=O)(=O)c2c(C(=O)NCCn3cccc3)[nH]c3ccc(Cl)cc23)c1`, for which the EC50 was found to be 2.1 nM.

Another data set addresses Human immunodeficiency virus type 1 reverse transcriptase (Human immunodeficiency virus 1, UniProt Q72547). The experiment in a line: Inhibition of HIV1 wild type reverse transcriptase expressed in Escherichia coli assessed as incorporation of [3H]dTTP into poly(rA)/oligo(dT) by scintillation counting.
Conditions: not given
The procedure, abridged: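 Template was poly(rA)/oligo(dT) 10:1 (0.3 μM 3′-OH ends) with 10 μM [³H]dTTP, at 37 °C. TCA-precipitable counts were taken on GF/C filters. IC₅₀ is 50% inhibition of RT activity.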
For the compound `Cc1cc(C)cc(S(=O)(=O)c2c(C(=O)NCCn3cccc3)[nH]c3ccc(Cl)cc23)c1`, the IC50 was determined as 14 nM.
The same measure, in the same setting: the figure for `Cc1cc(C)cc(S(=O)(=O)c2c(C(=O)NCN3CCCCC3)[nH]c3ccc(Cl)cc23)c1` is 8 nM.

The next data set has as its system Human immunodeficiency virus 1. The data set can be described thus: Antiviral activity against HIV1 clade C DJ259 infected in PHA-stimulated human PBMC assessed as inhibition of p24 production after 10 to 12 days by ELISA. Format: functional, organism-based. Conditions: Human immunodeficiency virus 1, clade C DJ259. The method, boiled down:
as §3
`Cc1cc(C)cc(S(=O)(=O)c2c(C(=O)NCCn3cccc3)[nH]c3ccc(Cl)cc23)c1`: the EC50 is 3.5 nM.

The subject of a further data set is Human immunodeficiency virus 1. The experiment in a line: Antiviral activity against HIV1 harboring reverse transcriptase Y181C mutant infected in human MT-4 cells assessed as inhibition of virus-induced cytopathicity after 4 days by MTT assay. The following applies: Human immunodeficiency virus 1, MT4, 96 h. Format: functional, organism-based. The procedure, abridged:
as §2
As to `Cc1cc(C)cc(S(=O)(=O)c2c(C(=O)NCCn3cccc3)[nH]c3ccc(Cl)cc23)c1`, the EC50 was 67 nM.

For another data set, the system named is Human immunodeficiency virus 1. The experiment in a line: Antiviral activity against HIV1 clade A/E ID12 infected in PHA-stimulated human PBMC assessed as inhibition of p24 production after 10 to 12 days by ELISA. In kind it is functional, organism-based. Conditions: Human immunodeficiency virus 1, clade A/E ID12. The method, boiled down: as §3
Take `Cc1cc(C)cc(S(=O)(=O)c2c(C(=O)NCCn3cccc3)[nH]c3ccc(Cl)cc23)c1`: the concentration giving a half-maximal response (EC50) was 2.9 nM.

The test system of the next data set is Human immunodeficiency virus 1. The data set can be described thus: Antiviral activity against HIV1 harboring reverse transcriptase E138K mutant infected in human MT-4 cells assessed as inhibition of virus-induced cytopathicity after 4 days by MTT assay. In kind it is functional, organism-based. Conditions: Human immunodeficiency virus 1, MT4, 96 h. The procedure, abridged: as §2
As for `Cc1cc(C)cc(S(=O)(=O)c2c(C(=O)NCCn3cccc3)[nH]c3ccc(Cl)cc23)c1`, the EC50 came to 18 nM.

The test system of the next data set is Human immunodeficiency virus 1. The experiment in a line: Antiviral activity against […] harboring reverse transcriptase K103N mutant infected in human MT-4 cells assessed as inhibition of virus-induced cytopathicity after 4 days by MTT assay. In kind it is functional, organism-based. The following applies: Human immunodeficiency virus 1, MT4, 96 h. The method, boiled down: as §2
As for `Cc1cc(C)cc(S(=O)(=O)c2c(C(=O)NCCn3cccc3)[nH]c3ccc(Cl)cc23)c1`, the EC50 was 15 nM.

The test system of a further data set is Human immunodeficiency virus 2. The experiment in a line: Antiviral activity against HIV2 isolate ROD infected in human CEM cells assessed as inhibition of virus-induced cytopathicity after 4 days by microscopic analysis. Format: functional, organism-based. The following applies: Human immunodeficiency virus 2, ISOLATE ROD, CCRF-CEM, 96 h. The procedure, abridged: as §4
Consider `Cc1cc(C)cc(S(=O)(=O)c2c(C(=O)NCCn3cccc3)[nH]c3ccc(Cl)cc23)c1`, for which the EC50 was > 10000 nM.
In the case of `Cc1cc(C)cc(S(=O)(=O)c2c(C(=O)NCN3CCCCC3)[nH]c3ccc(Cl)cc23)c1`, the EC50 is > 2000 nM.

The values above are taken from ChEMBL document CHEMBL1765016, “Indolylarylsulfones as HIV-1 non-nucleoside reverse transcriptase inhibitors: new cyclic substituents at indole-2-carboxamide” (J Med Chem, 2011).
